In BindingDB's records for doi:10.1021/jm800913d (National Institute On Drug Abuse, 2008):

Key:
[1] = molecular target: Kappa-type opioid receptor (Homo sapiens, UniProt P41145); assay: Displacement of [125I]IOXY from human recombinant kappa opioid receptor expressed in CHO cells
Method in brief: (§1)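 Radioligand displacement run in CHO cells stably transfected to express the μ-, δ- or κ-opioid receptor, each receptor in its own line. The method follows the authors' earlier procedure. Each value comes from n=3 determinations.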

Mu-type opioid receptor = Mu-type opioid receptor (Homo sapiens, UniProt P35372); assay: Displacement of [125I]IOXY from human recombinant mu opioid receptor expressed in CHO cells; method in brief: as §1
[2] = molecular target: Delta-type opioid receptor (Homo sapiens, UniProt P41143); assay: Displacement of [125I]IOXY from human recombinant delta opioid receptor expressed in CHO cells; method in brief: as §1
Sequence of Delta-type opioid receptor (P41143 whole entry): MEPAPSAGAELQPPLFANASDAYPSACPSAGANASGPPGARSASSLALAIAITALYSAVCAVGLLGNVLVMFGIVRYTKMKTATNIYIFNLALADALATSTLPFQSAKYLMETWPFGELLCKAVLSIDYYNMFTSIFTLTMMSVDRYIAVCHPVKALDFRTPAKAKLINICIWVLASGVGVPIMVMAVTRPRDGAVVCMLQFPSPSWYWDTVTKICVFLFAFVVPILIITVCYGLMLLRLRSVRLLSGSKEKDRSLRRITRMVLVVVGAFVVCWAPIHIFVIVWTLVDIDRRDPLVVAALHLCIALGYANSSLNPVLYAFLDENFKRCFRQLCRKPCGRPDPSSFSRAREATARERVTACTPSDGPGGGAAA

Sequence of Kappa-type opioid receptor (P41145 whole entry): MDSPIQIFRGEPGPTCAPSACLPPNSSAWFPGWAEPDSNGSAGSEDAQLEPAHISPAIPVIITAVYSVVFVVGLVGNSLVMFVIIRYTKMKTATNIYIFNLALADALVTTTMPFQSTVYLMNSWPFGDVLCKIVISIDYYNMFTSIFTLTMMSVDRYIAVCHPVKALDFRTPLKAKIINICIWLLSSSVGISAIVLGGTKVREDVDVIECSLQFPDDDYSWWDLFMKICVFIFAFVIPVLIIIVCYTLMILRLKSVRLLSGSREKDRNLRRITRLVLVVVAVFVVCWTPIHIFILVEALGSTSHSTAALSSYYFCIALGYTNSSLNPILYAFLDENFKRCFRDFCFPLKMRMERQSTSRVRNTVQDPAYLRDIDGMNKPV
Sequence of Mu-type opioid receptor (P35372 whole entry): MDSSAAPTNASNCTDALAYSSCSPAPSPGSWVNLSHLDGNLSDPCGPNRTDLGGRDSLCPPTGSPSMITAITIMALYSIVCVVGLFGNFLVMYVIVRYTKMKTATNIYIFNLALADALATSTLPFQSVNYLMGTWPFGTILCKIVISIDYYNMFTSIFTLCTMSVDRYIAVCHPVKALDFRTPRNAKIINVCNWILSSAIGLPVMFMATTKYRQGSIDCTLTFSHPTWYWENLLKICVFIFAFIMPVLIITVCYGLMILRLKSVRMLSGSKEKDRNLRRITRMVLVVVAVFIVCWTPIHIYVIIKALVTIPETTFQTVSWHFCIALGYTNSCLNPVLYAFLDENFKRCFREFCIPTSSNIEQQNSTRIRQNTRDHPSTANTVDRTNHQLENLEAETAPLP

Q: How did the Ki [1] turn out when `CN1CC[C@@]23C[C@@H]1CC[C@H]2Oc1c(O)cccc13` [(4R*,6aS*,11bR*)-2,3,4,5,6,6a-Hexahydro-3-methyl-1H-4,11b-methanobenzofuro[3,2-d]azocine-8-ol] was run?
A: The Ki was 910 nM.

Q: What about the Ki (Mu-type opioid receptor) of the same compound?
A: Its Ki is 3210 nM.

Q: With `Oc1cccc2c1O[C@H]1CN(CCc3ccccc3)[C@@H]3CCC[C@]21C3` [(3R*,6aS*,11aR*)-1,3,4,5,6,11a-Hexahydro-2-phenethyl-2H-3,6a-methanobenzofuro [2,3-c]azocin-10-ol] as the compound, how does the Ki [1] read?
A: Its Ki is 200 nM.

Q: And the Ki [2]?
A: Its Ki is 2840 nM.

Q: And the Ki (Mu-type opioid receptor)?
A: Its Ki is 560 nM.

Q: How did the Ki [1] turn out when `Oc1cccc2c1O[C@@H]1CC[C@H]3C[C@@]21CCN3CCc1ccccc1` [(4R*,6aS*,11bR*)-2,3,4,5,6,6a-Hexahydro-3-phenethyl-1H-4,11b-methanobenzofuro[3,2-d]azocine-8-ol] was run?
A: Its Ki is 26 nM.

Q: And the Ki [2]?
A: Its Ki is 3710 nM.

Q: What about the Ki (Mu-type opioid receptor) of the same compound?
A: The Ki was 190 nM.

Q: How did the Ki [1] turn out when `CN1C[C@@H]2Oc3c(O)cccc3[C@@]23CCC[C@@H]1C3` [(3R*,6aS*,11aR*)-1,3,4,5,6,11a-Hexahydro-2-methyl-2H-3,6amethanobenzofuro[2,3-c]azocin-10-ol] was run?
A: The Ki was 4820 nM.

Q: What about the Ki [2] of the same compound?
A: The Ki was 3430 nM.

Q: For `Oc1ccc2c(c1)[C@@]13CCN(CCc4ccccc4)[C@@H](CC[C@H]1O2)C3` [(4R*,6aS*,11bR*)-2,3,4,5,6,6a-Hexahydro-3-phenethyl-1H-4,11b-methanobenzofuro[3,2-d]azocine-10-ol], which Ki [1] is on record?
A: The Ki was 78 nM.

Q: And the Ki [2]?
A: The Ki was 4760 nM.

Q: And the Ki (Mu-type opioid receptor)?
A: Its Ki is 740 nM.

Q: With `CN1C[C@@H]2Oc3ccc(O)cc3[C@@]23CCC[C@@H]1C3` [(3R*,6aS*,11aR*)-1,3,4,5,6,11a-Hexahydro-2-methyl-2H-3,6a-methanobenzofuro[2,3-c]azocin-8-ol] as the compound, how does the Ki [1] read?
A: Its Ki is 620 nM.

Q: What about the Ki [2] of the same compound?
A: The Ki was 2780 nM.

Q: `CN1CC[C@@]23C[C@@H]1CC[C@H]2Oc1ccc(O)cc13` [(4R*,6aS*,11bR*)-2,3,4,5,6,6a-Hexahydro-3-methyl-1H-4,11bmethanobenzofuro[3,2-d]azocine-10-ol] was tested. Which Ki [2] did it give?
A: Its Ki is over 10000 nM.

Q: And the Ki (Mu-type opioid receptor)?
A: Its Ki is over 10000 nM.
